# How the values were obtained:
# [1] = biological target: Mitogen-activated protein kinase 10 (Homo sapiens, UniProt P53779); test: Inhibition of JNK3 Lys2 labeling site in human A-375 cells at 0.05 uM by KiNativ Profiling analysis relative to control; format: cell-based
# [2] = biological target: Cyclin-dependent kinase 11B (Homo sapiens) (UniProt P21127); test: Inhibition of CDK11 Lys2 labeling site in human A-375 cells at 0.05 uM by KiNativ Profiling analysis relative to control; format: cell-based
# Chain of Cyclin-dependent kinase 11B (Homo sapiens) (P21127 whole entry): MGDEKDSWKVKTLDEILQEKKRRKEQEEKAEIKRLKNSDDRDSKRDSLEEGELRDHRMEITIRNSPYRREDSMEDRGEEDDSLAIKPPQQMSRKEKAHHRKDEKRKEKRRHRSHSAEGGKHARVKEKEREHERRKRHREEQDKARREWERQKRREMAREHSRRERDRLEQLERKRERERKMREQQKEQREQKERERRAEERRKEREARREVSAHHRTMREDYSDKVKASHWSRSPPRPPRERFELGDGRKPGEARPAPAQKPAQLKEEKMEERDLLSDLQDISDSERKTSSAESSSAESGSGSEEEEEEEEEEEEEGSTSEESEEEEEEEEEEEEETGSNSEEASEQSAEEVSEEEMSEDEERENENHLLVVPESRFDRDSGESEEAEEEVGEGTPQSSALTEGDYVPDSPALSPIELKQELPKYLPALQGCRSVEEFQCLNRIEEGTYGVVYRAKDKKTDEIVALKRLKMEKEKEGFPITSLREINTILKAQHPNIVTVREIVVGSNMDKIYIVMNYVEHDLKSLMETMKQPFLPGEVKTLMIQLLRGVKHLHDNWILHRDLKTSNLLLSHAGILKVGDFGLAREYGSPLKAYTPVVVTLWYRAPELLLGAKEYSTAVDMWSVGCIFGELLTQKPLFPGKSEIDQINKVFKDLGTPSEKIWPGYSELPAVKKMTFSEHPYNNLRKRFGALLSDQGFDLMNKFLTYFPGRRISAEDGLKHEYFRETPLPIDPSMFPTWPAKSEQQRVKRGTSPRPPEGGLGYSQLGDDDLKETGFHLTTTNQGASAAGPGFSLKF
# [3] = biological target: Serine/threonine-protein kinase 24 (Homo sapiens) (UniProt Q9Y6E0); test: Inhibition of MST3 Lys2 labeling site harbouring DIKAANVLLSEHGEVK in human A-375 cells at 0.5 uM by KiNativ Profiling analysis relative to control; format: cell-based
# Chain of Serine/threonine-protein kinase 24 (Homo sapiens) (Q9Y6E0 whole entry, looked up): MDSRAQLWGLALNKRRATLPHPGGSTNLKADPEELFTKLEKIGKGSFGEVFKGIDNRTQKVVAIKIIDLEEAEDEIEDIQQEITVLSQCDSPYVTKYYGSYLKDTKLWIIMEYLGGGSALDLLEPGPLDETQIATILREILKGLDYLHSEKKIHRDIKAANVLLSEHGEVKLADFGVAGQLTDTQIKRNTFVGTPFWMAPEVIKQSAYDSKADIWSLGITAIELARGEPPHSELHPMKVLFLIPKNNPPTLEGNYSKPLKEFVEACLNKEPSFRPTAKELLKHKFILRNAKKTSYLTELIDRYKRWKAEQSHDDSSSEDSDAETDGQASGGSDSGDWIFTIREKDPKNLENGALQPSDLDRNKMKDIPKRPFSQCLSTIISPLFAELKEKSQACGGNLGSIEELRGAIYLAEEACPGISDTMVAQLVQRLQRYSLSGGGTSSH
# [4] = biological target: Serine/threonine-protein kinase WNK4 (Homo sapiens) (UniProt Q96J92); test: Inhibition of Wnk4 Lys2 labeling site in human A-375 cells at 0.05 uM by KiNativ Profiling analysis relative to control; format: cell-based
# [5] = tested on: BaF3; test: Antiproliferative activity against parental mouse BaF3 cells harbouring Bcr/Abl assessed reduction in cell viability measured after 48 hrs by Celltiter-glo assay; format: functional, cell-based; conditions: BaF3, 48 h
# Outline: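 Cells were grown with serial dilutions of compound for 48 h, and viability was read by CellTiter-Glo. IC50 was derived from the dose–response curve. Parental Ba/F3 cells were grown in the presence of interleukin 3. The BCR-ABL line is BCR-ABL-dependent Ba/F3.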
# [6] = biological target: Ephrin type-A receptor 2 (Homo sapiens, UniProt P29317); test: Inhibition of EphA2 (unknown origin) ACT labeling site by KiNativ Profiling analysis
# Chain of Ephrin type-A receptor 2 (P29317 whole entry): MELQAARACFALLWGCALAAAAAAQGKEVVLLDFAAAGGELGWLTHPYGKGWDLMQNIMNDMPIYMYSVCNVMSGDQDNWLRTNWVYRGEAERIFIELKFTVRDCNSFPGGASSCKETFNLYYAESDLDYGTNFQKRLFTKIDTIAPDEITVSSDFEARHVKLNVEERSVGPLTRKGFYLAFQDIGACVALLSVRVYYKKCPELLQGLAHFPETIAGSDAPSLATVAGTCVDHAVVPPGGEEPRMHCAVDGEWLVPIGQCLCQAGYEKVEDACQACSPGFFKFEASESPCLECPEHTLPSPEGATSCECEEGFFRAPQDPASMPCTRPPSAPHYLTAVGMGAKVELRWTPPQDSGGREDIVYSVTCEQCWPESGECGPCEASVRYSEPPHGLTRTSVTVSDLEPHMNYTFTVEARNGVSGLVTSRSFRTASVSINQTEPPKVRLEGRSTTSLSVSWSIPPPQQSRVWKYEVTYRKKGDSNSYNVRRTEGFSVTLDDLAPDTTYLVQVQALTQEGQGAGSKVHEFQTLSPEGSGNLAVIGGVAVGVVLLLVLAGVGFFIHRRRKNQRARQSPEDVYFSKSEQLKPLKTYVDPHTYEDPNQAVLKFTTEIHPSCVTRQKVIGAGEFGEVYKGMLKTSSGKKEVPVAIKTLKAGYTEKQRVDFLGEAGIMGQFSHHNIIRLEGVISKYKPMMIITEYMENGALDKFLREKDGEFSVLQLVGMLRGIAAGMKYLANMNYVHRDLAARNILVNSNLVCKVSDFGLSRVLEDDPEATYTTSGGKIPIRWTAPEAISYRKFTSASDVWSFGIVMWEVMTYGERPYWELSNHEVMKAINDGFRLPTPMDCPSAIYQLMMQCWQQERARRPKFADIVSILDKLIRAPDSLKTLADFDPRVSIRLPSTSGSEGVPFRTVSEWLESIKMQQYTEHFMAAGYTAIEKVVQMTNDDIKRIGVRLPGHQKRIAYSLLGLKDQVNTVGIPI
# [7] = biological target: Tyrosine-protein kinase ABL2 (Homo sapiens, UniProt P42684); test: Inhibition of ARG Lys1 labeling site in human A-375 cells at 5 uM by KiNativ Profiling analysis relative to control; format: cell-based
# Chain of Tyrosine-protein kinase ABL2 (P42684 whole entry): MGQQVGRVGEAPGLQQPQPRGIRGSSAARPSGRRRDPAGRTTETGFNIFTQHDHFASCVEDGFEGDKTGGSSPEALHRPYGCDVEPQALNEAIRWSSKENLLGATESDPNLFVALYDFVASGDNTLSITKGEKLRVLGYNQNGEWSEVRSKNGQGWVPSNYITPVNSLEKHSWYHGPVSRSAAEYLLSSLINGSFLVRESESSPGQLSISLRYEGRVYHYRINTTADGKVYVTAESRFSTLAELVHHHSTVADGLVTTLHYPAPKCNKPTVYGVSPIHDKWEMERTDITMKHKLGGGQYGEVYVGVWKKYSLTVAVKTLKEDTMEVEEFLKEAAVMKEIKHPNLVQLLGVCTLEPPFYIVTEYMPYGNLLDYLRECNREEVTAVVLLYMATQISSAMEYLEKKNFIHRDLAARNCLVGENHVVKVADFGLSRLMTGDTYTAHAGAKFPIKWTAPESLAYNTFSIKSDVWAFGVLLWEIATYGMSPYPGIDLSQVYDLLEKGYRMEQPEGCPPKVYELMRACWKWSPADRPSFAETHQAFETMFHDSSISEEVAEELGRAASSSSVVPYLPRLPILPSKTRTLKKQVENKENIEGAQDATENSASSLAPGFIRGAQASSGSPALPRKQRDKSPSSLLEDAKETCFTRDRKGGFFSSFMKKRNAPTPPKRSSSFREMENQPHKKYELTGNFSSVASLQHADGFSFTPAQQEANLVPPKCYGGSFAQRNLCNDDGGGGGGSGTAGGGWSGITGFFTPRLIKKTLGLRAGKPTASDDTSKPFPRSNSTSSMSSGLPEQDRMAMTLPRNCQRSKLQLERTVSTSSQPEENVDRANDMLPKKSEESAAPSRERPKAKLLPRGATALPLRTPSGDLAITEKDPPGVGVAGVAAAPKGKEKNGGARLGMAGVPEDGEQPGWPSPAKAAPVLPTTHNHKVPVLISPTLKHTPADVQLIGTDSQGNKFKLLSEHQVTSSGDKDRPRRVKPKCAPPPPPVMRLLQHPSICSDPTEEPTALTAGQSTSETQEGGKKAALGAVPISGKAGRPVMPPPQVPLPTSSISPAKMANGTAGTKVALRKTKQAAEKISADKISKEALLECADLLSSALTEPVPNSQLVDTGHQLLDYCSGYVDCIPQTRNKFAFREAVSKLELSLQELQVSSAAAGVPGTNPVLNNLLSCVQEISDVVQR
# Outline: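 Intact A375 melanoma cells were treated with compound at 5 or 0.5 μM, then lysed. Lysate kinases were labeled with a lysine-reactive ATP or ADP-biotin probe (KiNativ). Inhibition is read as protection of each kinase labeling site from probe labeling.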
# [8] = biological target: Serine/threonine-protein kinase 26 (Homo sapiens) (UniProt Q9P289); test: Inhibition of MST4 Lys2 labeling site in human A-375 cells at 0.05 uM by KiNativ Profiling analysis relative to control; format: cell-based
# Chain of Serine/threonine-protein kinase 26 (Homo sapiens) (Q9P289 2-416 limits assumed): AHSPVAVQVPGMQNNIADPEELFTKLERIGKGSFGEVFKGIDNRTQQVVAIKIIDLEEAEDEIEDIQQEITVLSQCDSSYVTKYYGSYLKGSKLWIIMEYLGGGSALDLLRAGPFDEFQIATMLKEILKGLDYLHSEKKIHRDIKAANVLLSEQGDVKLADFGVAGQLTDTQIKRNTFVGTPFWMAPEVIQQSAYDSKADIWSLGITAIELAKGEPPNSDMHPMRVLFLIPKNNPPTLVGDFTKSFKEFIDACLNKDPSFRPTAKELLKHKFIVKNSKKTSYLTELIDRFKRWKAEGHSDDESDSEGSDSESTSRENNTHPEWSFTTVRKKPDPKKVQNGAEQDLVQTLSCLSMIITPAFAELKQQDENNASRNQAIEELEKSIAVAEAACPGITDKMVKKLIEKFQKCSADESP
# [9] = biological target: T1, Serine/threonine-protein kinase Chk1 (Homo sapiens) (UniProt O14757); test: Inhibition of CHK1 Lys2 labeling site harbouring DIKPENLLLDER in human A-375 cells at 0.05 uM by KiNativ Profiling analysis relative to control; format: cell-based
# T1 sequence (whole entry): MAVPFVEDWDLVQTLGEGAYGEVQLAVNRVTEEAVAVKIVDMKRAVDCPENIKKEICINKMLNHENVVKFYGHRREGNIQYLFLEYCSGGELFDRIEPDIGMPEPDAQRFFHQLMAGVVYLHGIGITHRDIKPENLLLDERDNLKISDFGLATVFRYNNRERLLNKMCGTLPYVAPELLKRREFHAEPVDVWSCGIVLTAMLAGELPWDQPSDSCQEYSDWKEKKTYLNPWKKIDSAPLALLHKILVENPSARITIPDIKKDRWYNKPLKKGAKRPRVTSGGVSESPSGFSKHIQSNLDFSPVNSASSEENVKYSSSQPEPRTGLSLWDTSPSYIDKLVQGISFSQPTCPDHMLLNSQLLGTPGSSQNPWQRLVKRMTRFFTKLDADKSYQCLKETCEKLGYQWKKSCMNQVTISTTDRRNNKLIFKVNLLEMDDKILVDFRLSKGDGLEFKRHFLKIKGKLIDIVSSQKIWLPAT
# [10] = biological target: T2, Serine/threonine-protein kinase TBK1 (Homo sapiens) (UniProt Q9UHD2); test: Inhibition of TBK1 Lys1 labeling site in human A-375 cells at 5 uM by KiNativ Profiling analysis relative to control; format: cell-based
# T2 sequence (whole entry): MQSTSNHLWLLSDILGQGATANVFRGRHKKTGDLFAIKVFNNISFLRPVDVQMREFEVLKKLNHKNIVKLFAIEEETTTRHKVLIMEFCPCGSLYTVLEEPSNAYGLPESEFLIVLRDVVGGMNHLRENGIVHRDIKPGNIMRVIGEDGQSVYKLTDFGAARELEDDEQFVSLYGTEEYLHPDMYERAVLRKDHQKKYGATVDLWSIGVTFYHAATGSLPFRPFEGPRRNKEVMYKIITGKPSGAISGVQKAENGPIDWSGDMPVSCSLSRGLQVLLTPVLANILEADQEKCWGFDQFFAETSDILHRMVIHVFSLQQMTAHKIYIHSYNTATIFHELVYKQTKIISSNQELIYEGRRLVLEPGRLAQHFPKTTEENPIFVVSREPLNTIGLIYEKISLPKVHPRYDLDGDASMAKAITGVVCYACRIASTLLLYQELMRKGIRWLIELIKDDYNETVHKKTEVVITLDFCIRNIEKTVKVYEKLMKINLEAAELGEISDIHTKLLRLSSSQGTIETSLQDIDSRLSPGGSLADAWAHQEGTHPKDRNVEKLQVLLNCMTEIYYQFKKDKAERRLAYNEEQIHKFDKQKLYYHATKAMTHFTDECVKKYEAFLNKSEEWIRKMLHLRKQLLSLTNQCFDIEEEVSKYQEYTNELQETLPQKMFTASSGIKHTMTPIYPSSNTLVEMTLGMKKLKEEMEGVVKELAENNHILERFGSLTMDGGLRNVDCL
# [11] = biological target: T3, Mitogen-activated protein kinase kinase kinase 7 (Homo sapiens) (UniProt O43318); test: Inhibition of TAK1 Lys2 labeling site in human A-375 cells at 0.05 uM by KiNativ Profiling analysis relative to control; format: cell-based
# T3 sequence (whole entry): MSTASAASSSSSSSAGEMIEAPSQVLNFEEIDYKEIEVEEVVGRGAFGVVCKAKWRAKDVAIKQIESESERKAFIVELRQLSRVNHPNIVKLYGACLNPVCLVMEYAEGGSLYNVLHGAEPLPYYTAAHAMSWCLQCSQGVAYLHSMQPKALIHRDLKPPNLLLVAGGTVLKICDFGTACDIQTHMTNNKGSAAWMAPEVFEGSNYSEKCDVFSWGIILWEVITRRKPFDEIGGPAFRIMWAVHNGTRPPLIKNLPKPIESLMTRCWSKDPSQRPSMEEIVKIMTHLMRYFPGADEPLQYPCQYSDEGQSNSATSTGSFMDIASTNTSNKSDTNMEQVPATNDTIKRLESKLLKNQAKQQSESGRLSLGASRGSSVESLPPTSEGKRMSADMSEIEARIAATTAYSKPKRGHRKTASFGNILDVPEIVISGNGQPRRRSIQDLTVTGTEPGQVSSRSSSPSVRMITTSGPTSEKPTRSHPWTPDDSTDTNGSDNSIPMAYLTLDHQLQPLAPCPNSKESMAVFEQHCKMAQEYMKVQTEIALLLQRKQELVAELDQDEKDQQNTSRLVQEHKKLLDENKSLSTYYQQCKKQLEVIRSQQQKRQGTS
# Chain of Mitogen-activated protein kinase 10 (P53779 whole entry): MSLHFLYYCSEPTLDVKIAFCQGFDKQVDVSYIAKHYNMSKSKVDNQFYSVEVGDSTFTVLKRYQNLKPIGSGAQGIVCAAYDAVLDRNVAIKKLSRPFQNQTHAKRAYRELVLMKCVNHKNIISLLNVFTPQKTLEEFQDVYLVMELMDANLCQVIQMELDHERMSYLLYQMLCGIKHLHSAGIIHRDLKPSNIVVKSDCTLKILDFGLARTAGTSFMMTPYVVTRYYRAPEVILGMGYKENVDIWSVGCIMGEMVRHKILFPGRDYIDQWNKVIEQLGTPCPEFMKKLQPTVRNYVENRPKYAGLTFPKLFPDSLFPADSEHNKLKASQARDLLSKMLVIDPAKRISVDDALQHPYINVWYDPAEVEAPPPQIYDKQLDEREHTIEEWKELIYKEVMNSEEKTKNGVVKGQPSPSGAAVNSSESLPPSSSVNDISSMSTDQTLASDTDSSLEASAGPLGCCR
SMILES,inhibition [1] [%],inhibition [2] [%],inhibition [3] [%],inhibition [4] [%],IC50 [5] [nM],IC50 [6] [nM],inhibition [7] [%],inhibition [8] [%],inhibition [9] [%],inhibition [10] [%],inhibition [11] [%]
CCN1CCN(Cc2ccc(NC(=O)c3ccc(C)c(Oc4ccnc5[nH]ccc45)c3)cc2C(F)(F)F)CC1,50.3,32.1,1.6,0.1,18,773,86.8,-0.7,49.4,13.2,88.7
CCN1CCN(Cc2ccc(NC(=O)c3ccc(C)c(/C=C/c4cnc5[nH]ccc5c4OC)c3)cc2C(F)(F)F)CC1,23.9,-9.4,0.2,-9.1,10,77,> 90,9.1,8.3,42.7,71.8

# From ChEMBL document CHEMBL5696442, “Discovery of type II inhibitors of TGFβ-activated kinase 1 (TAK1) and mitogen-activated protein kinase kinase kinase kinase 2 (MAP4K2)” (J Med Chem, 2015)
